# Screening data (PubChem BioAssay)
# An excerpt weighted towards active compounds, which were near 3.6% of everything screened.
# ATG4B inhibitor: inhibitors of human ATG4B cysteine protease. Q9Y4P1. ATG4B cleavage of LC3-PLA2, NBD-HPC fluorescence, 1 h. inhibition, % at 8.33 µM. hit rate 0.51% among 340,000. AID 504462; in the data active = inhibition above about 40%
# NadD block: NadD (S. aureus) enzyme inhibition. purified NadD enzyme, colorimetric absorbance read-out. inhibition, % at 20 µM. hit rate 0.78% among 360,000. AID 602399; in the data active = inhibition above about 26%
# GRIN3A LBD mod: modulates the human NR3A ligand-binding domain. hit rate 2.5% among 340,000. NR3A LBD differential scanning fluorimetry, Tm shift; 0% = protein alone, 100% = glycine-bound protein. Tm shift relative to glycine control, % at 25 µM;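 active = melting temperature shift of at least 10% of the positive control shift, at one fixed dose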
# SENP1 FRET inh: SENP1 (human) catalytic domain inhibition; inhibition, % at 10 µM; recombinant SENP1 catalytic domain, CyPet-SUMO1-YPet FRET cleavage; hit rate 0.21% among 360,000; Q9P0U3;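 active = inhibition at least 30% at 10 µM, raw YFP signal under a set limit, fluorescence ratio 0.5 to 1.5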;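 also: 0% = enzyme with DMSO and 100% = no enzyme wells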
# Target sequence (Q9P0U3 419-644 limits assumed): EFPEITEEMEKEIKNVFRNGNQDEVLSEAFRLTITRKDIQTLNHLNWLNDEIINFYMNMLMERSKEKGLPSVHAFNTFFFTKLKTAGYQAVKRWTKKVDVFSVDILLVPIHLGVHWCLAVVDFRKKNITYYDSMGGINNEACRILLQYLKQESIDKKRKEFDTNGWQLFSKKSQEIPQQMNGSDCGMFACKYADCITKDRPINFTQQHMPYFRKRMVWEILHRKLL
#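 System: Recombinant human SENP1 catalytic domain, His6-tagged | Incubation: Enzyme reaction for 50 min at room temperature, dark | Medium: Tris pH 8 with BME, BSA, NP40 and catalase | Also added: 25 nM SUMO1 FRET substrate | Compound: 10 µM single point, 0.5% DMSO | Measured by: FRET fluorescence in CFP and YFP emission channels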
# UCH37 inh: human UCH37 deubiquitinating enzyme inhibition; Q9Y5K5; purified proteasome/UCH37, Ub-AMC cleavage fluorescence; inhibition, % (test concentration not listed); hit rate 0.33% among 330,000;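 active = mean inhibition over replicate wells above about 20%, limit read from the data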;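 also: 0% = compound-free wells with enzyme and 100% = wells lacking proteasome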
# Target sequence (Q9Y5K5 whole entry, looked up): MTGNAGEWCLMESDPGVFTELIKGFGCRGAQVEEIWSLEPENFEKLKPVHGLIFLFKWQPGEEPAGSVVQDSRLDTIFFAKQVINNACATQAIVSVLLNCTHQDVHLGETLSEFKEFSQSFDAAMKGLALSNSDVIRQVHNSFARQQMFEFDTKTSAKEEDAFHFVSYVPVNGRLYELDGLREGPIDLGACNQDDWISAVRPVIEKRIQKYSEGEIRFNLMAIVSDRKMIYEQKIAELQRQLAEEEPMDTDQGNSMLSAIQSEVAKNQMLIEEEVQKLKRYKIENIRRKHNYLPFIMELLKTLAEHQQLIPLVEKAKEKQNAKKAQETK
#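 Assay system: Proteasome-bound UCH37. Buffer or medium: pH 7.4 Tris-HCl (50 mM) with ovalbumin, ATP-MgCl2, DTT. Incubation: 30 min preincubation with enzyme, 25 min cleavage at room temperature. Measured by: fluorescence, ex 355 nm, em 460 nm. Read-out basis: percent inhibition. Control set: wells without proteasome as full block, compound-free enzyme plus substrate as uninhibited.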
# Numbers without * were called inactive; i = inactive; . = no result shown.
SMILES,ATG4B inhibitor,NadD block,GRIN3A LBD mod,SENP1 FRET inh,UCH37 inh
COc1ccc(CN2CCCCC2C(=O)Nc2ccc(OC)c(OC)c2)cc1OC (stereo not given),13,-3,0,0,-1
CNc1ccc(/C=C(\CCC(=O)O)c2nc3ccccc3s2)cc1[N+](=O)[O-],11,13,25*,8,19
O=C(NN=Cc1cc(Br)ccc1O)Nc1ccccc1,.,.,.,.,-6
COc1ccc(/C=C/C(=O)c2ccc(NC(=O)c3cccs3)cc2)cc1OC,13,17,16*,-36,-4
CC1(c2nnc(Cc3ccccc3)o2)CC(c2ccc(C#N)cc2)=NO1 (stereo not given),7,-1,0,4,-1
COc1ccc(NC(=S)Nc2ccc(C)c(Cl)c2)cc1OC,3,-1,13*,-1,6
Cn1cccc1-c1cc(C(=O)N/N=C/c2ccc(Cl)cc2)[nH]n1,10,0,19*,3,.
COc1cc(/C=C2\SC(N)=NC2=O)ccc1O,4,1,-3,40*,8
N#Cc1c(-c2ccco2)nc(SCc2ccc(F)cc2)[nH]c1=O,18,3,-30,-1,7
C[C@H](CO)N1C[C@H](C)[C@@H](CN(C)S(=O)(=O)c2ccc(F)cc2)Oc2c(NC(=O)Nc3ccc(C(F)(F)F)cc3)cccc2C1=O,-38,-14,20*,1,3
Nc1ccc2cc3[nH]c4cc(N)ccc4c3nc2c1,-88,54*,-4,-26,.
O=C(Nc1ccccc1N1CCCCC1)c1ccc(Cl)c([N+](=O)[O-])c1,23,4,6,2,0
N#C/C(=N\O)c1nc2ccccc2[nH]1,7,1,22*,-122,.
CC(=NNC(=O)CC1N=C(Cc2ccccc2)NNC1=O)c1ccncc1 (stereo not given),.,.,.,.,6
COc1ccc(-c2cc(-c3cc(C)ccc3O)[nH]n2)cc1,3,1,14*,1,5
O=C(COc1ccc(Cl)cc1Cl)NN=CCCc1ccccc1,.,.,.,.,1
NC(=O)CC1(CC(=O)O)CCCCC1,-3,1,13*,0,2
CCn1ncc(/C=C2/SC(=S)NC2=O)c1C,4,-3,12*,-7,7
Oc1ccc(/C=N/Nc2ncnc3c2ncn3Cc2ccccc2)cc1O,-12,39*,5,-15,.
FC(F)(F)c1nc2ccccc2nc1NN=Cc1ccccc1,.,.,.,.,0
CC(C)(C)OC(=O)n1cc(C=NNC(=O)c2ccco2)c2ccccc21,.,.,.,.,2
O=C(/C=C/c1ccc(Cl)cc1Cl)Nc1ccncc1,-12,-9,32*,0,5
O=C(COC(=O)CNS(=O)(=O)c1ccc(Br)cc1Cl)NC1CCCC1,-3,-4,18*,0,4
COc1cccc2sc(Nc3nc(-c4cc5ccccc5oc4=O)cs3)nc12,-10,23,20*,-24,-14
CCCNC(=S)Nc1cc2oc3ccccc3c2cc1OC,10,-1,18*,0,2
SMILES,ATG4B inhibitor,NadD block,GRIN3A LBD mod,SENP1 FRET inh,UCH37 inh
O=C(Nc1ccc(OC(F)F)c(Cl)c1)C(c1ccccc1)c1ccccc1,11,-3,21*,3,-1
N#CC[C@H](Cc1ccccc1)N1CC[C@@H](NC(=O)OCc2ccccc2)CCC1=O,-10,1,-1,-7,23*
Cc1[nH][nH]c(=O)c1N=Nc1ccccc1Cl,2,0,1,4,6
C=CCn1c(N)c(C(=O)Nc2ccccc2)c2nc3ccccc3nc21,-25,-7,13*,-11,-4
COc1cc(NC(=O)c2cccs2)c(OC)cc1NC(=O)Nc1ccc(F)cc1,4,1,25*,-1,.
Cc1noc(C)c1S(=O)(=O)Nc1ccc(C(=O)NCc2ccccc2)cc1,-7,0,6,0,4
COc1ccc(C(=O)Nc2ccc(C(=O)Nc3cccc(C)c3)cc2)cc1,-3,7,14*,0,1
CC(C)c1c(C(=O)N/N=C/c2cccc(OCc3ccccc3)c2)nnn1-c1nonc1N,-2,5,24*,2,.
Cc1[nH]n(-c2ccccc2)c(=O)c1C=NNC(=O)c1cccc([N+](=O)[O-])c1,.,.,.,.,0
CC(=NNC(=O)C(NC(=O)c1ccccc1)C(C)C)c1ccccc1 (stereo not given),.,.,.,.,-1
N#Cc1c(-c2ccccc2)nc(SCC(=O)N(c2ccccc2)c2ccccc2)[nH]c1=O,13,16,-15,1,2
COc1ccc(-c2cn3c(C)c(C(=O)Nc4ccncc4)sc3n2)cc1,-24,1,8,0,-29
COc1ccccc1NC(=O)CC(=O)c1cccc([N+](=O)[O-])c1,-7,-1,6,3,5
COc1ccc2o/c(=N\O)c(C(=O)Nc3ccc(C)cc3)cc2c1,-14,-9,16*,1,.
CCN(CC)c1ccc(-c2nn3c(-c4n[nH]c5c4CCC5)nnc3s2)cc1,6,54*,-5,-32,-211
CC(=O)c1ccc(NC(=O)CSc2nc3[nH]ncc3c(=O)[nH]2)cc1,11,-1,1,1,1
CCNc1nc(NCC)n2c(SCC(=O)Nc3c(C)cccc3C)nnc2n1,-6,2,0,2,-3
COCCCn1c2nc3ccccc3nc2c2c(=O)n(-c3ccccc3OC)cnc21,2,1,2,-4,-22
Cc1ccc(/C=C/C(=O)NC2=NCCS2)cc1,-5,16,-1,0,.
COc1cc(C=NNc2nc(-c3ccc(C)cc3)c(NC(C)=O)s2)ccc1O,.,.,.,.,-31
O=C1CCCC2=C1C(c1ccccn1)Nc1ccc(C(=O)c3ccccc3)cc1N2 (stereo not given),-5,1,-1,1,14
NC(Cc1ccccc1Sc1ccccc1)=NO,.,.,.,.,4
CCN1C(=O)C(CC(=O)Nc2ccc(F)cc2)N(Cc2ccco2)C1=S (stereo not given),-1,-7,-1,0,-1
Cc1nc(C(F)(F)F)c(C(=O)NN=C(N)c2ccccn2)s1,.,.,.,.,4
Nc1[nH]n2c(=O)cc(-c3ccccc3)nc2c1N=Nc1ccc(S(N)(=O)=O)cc1,-9,25,26*,6,12
NC(N)=NN=C1c2ccccc2-c2ccccc21,-4,-4,23*,4,10
O=C(Nc1ccc(NC(=O)C2CCCCC2)cn1)c1ccco1,-6,-2,16*,0,1
Cn1c(-c2c(N)n(CCc3ccccc3)c3nc4ccccc4nc23)nc2ccccc21,14,10,11*,-21,-103
CC(=O)Nc1ccc(S(=O)(=O)Nc2cccc(-c3nc4ccccc4o3)c2)cc1,-15,-4,12*,0,-1
